Compound activity as filed in PubChem.
Most compounds without a hit are left out; they make up all but 3.5% or so of the library.
RGS4 inh: RGS4 inhibitors, primary screen, cell-based, HEK293 M3R inducible RGS4, calcium flux | Regulator of G-protein signaling 4 (Homo sapiens), P49798 | Fluo-4 calcium flux; hits give high values; triggered by carbachol at its EC20 | B-score at 10 µM | actives 0.45% (n = 310,000);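 active = B-score, a plate-corrected calcium signal, over three deviations above library mean, with baseline fluorescence within five deviations of library mean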;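 also: RGS4 expression induced by doxycycline in cells with stable M3 receptor; B-score is computed from the integrated fluorescence ratio over baseline after carbachol; higher B-score means a larger calcium signal and so more RGS4 inhibition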
Target sequence (P49798 whole entry, looked up): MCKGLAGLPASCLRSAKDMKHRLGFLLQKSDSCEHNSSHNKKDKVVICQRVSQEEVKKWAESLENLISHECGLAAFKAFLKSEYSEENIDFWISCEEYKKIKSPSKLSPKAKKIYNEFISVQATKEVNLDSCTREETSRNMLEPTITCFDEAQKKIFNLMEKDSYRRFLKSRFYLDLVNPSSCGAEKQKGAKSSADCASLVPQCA
RGS4 pot: RGS4 potentiators or activators, primary screen, cell-based, HEK293 M3R inducible RGS4, calcium flux; carbachol calcium flux Fluo4; hits give low values; B-score at 10 µM; actives 0.92% (n = 310,000); AID 463111, 2010;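 active = B-score of the integrated calcium signal more than 4 SD below the library mean, with starting fluorescence not abnormally high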;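 also: negative B-score means reduced calcium response which marks RGS4 activation or potentiation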
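System: HEK293 FlpIn-TREx cells, stable M3R, doxycycline-inducible RGS4. Timing: overnight RGS4 induction, 30 min dye load 37 °C, 20 min compound RT. Also added: carbachol, ECmax concentration. Measured by: Fluo4 fluorescence kinetic imaging of calcium. Evaluation: integrated calcium ratio converted to B score.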
MrgX1 PAM: positive allosteric modulators of MrgX1, primary screen, HEK293 cells, Fluo-4 calcium flux; Mas-related G-protein coupled receptor member X1 (Homo sapiens), Q96LB2; FDSS; hits give high values; B-score at 10 µM; actives 0.63% (n = 310,000); AID 588675, 2011;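 active = plate-corrected calcium response at least 3 library SD above typical, normal starting fluorescence, not activating the receptor alone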;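 also: compound read alongside a low EC10 to EC30 dose of BAM8-22 agonist; peak minus trough fluorescence over baseline measured at the second addition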
Target sequence (Q96LB2 whole entry, looked up): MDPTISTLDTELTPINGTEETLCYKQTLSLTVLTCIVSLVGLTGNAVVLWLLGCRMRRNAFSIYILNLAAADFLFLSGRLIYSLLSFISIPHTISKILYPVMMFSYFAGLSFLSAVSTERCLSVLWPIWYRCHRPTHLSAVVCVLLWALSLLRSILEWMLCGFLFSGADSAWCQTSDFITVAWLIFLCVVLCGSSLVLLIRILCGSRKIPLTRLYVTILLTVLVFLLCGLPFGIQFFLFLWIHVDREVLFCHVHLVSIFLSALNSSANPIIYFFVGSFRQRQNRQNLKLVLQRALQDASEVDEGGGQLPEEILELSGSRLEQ
MrgX1 antag: antagonists of human MrgX1 receptor, primary screen, HEK293 cells, Fluo-4 calcium flux; AID 588676, 2011; BAM8-22 antagonism; hits give low values; actives 1.3% (n = 310,000); B-score at 10 µM; Mas-related G-protein coupled receptor member X1 (Homo sapiens), Q96LB2;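 active = calcium-response B-score plate-corrected more than 3 library SD below zero, starting fluorescence within 5 deviations, no agonist response on first addition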;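 also: peak minus trough fluorescence over baseline after final BAM8-22 challenge near maximal dose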
MrgX1 agonist: agonists of human MrgX1 receptor, primary screen, HEK293 cells, Fluo-4 calcium flux; Mas-related G-protein coupled receptor member X1 (Homo sapiens), Q96LB2; Fluo-4 calcium fluorescence, agonist mode; hits give high values; B-score at 10 µM; actives 0.44% (n = 310,000); AID 588627, 2011;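 active = calcium response B-score plate-corrected fluorescence ratio at least 3 library SD, with starting fluorescence B-score inside 5 SD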
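Test system: HEK293 cells stably expressing human MrgX1 receptor; Input: fifteen thousand cells per well; Dosing: compound delivered in addition one of three; Schedule: overnight seeding, then 1 h dark dye loading; Technique: Fluo-4 NW calcium fluorescence; Measure: B-scored fluorescence response ratio; Controls: positive and negative controls per plate.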
RGS4 inh valid: enhanced carbachol calcium response, M3R/RGS4 cells, RGS4 inhibitor project, cell-based, validation screen, HEK293 M3R/RGS4, calcium flux | shares compounds with RGS4 inh | carbachol calcium Fluo-4 fluorescence; carbachol added at its EC20; 0 = buffer wells, 100 = carbachol control | actives 65% (n = 1,700) | calcium response, % at 10 µM;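 active = duplicate-averaged calcium response above the buffer-only control mean plus 5 SD of those controls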;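 also: integrated fluorescence ratio F max minus min over baseline F0; higher response in RGS4-induced cells means RGS4 inhibition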
RGS4 uninduced: carbachol calcium response in non-induced M3R cells, confirmation, counter-screen for RGS4 inhibitor project, cell-based, HEK293 M3R; shares compounds with RGS4 inh; actives 20% (n = 1,900); activity (percent), % at 10 µM; carbachol calcium Fluo-4; submaximal (EC20) carbachol stimulus; buffer wells 0%, carbachol control wells 100%; call rule not given here;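 also: RGS4 induction absent so cells express M3R without RGS4; higher means more calcium signal and flags a non-specific hit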
M3R basal Ca ctr: second counter-screen for RGS4 inhibitors: non-induced cells without carbachol | shares compounds with RGS4 inh | HEK293 M3R/RGS4 non-induced, Fluo-4 calcium, no carbachol; normalised: buffer wells 0%, carbachol wells 100% | calcium response (agonist-mode artifact), % at 10 µM | actives 22% (n = 1,900);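 active = duplicate-averaged calcium rise in uninduced cells above buffer wells' mean plus 5 SD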
Numbers without * were called inactive; i = inactive; x = not tested or not shown.

SMILES	RGS4 inh	RGS4 pot	MrgX1 PAM	MrgX1 antag	MrgX1 agonist	RGS4 inh valid	RGS4 uninduced	M3R basal Ca ctr
CCOC(=O)[C@@H]1[C@H]2COc3ccccc3[C@@H]2N2C(=O)N(c3ccccc3)C(=O)[C@@]12C	i	i	i	i	i	i	i	i
O=C(Cc1ccc(Br)c2ccccc12)N/N=C/c1ccccn1	4.96*	i	i	i	i	62.0%*	i	i
Cc1cc(C(=O)COC(=O)c2ccc(Cl)c(S(N)(=O)=O)c2)c(C)n1C1CC1	i	i	i	i	i	x	x	x
CC(C)OCCCNC(=O)c1cccc(NC(=O)c2ccccc2)c1	i	i	i	i	i	x	x	x
COc1ccc(C(=O)CCN2CCCCCC2)cc1	10.9*	i	i	i	38.8*	i	i	28.5%*
COc1ccc(NC(=O)Nc2c(O)ccc3ccccc23)cc1	i	i	i	i	i	x	x	x
CCOC(=O)[C@@H]1[C@H]2COc3ccccc3[C@H]2N2C(=O)N(c3cccc(F)c3)C(=O)[C@]12C	i	i	i	i	i	i	i	i
COc1cccc(C(=O)N2CCN(CCCc3ccccc3)CC2)c1OC	x	x	i	i	i	x	x	x
Clc1ccc2[nH]c3c(c2c1)CCc1cn[nH]c1-3	11.1*	i	i	i	i	75.0%*	40.5%*	27.0%*
COc1ccc2[nH]c(=O)c(CN(C3CCCCC3)C(c3nnnn3Cc3ccco3)C(C)C)cc2c1 (stereo unspecified)	7.63*	i	i	-4.55*	i	7.5%*	i	24.0%*
O=C(NCc1ccccn1)C1CCN(Cc2cnn(-c3ccccc3)c2-n2cccc2)CC1	i	i	i	i	i	x	x	x
COc1ccc(-c2sc3ccc(OC)cc3c2C#CCCO)cc1	i	i	i	i	i	i	i	i
CC(C)(C)Sc1ccc(/C=N/O)cc1[N+](=O)[O-]	6.81*	i	i	i	i	10.0%*	i	i
Cc1ccc(N(CC(=O)N=Nc2c(O)[nH]c3ccccc23)S(C)(=O)=O)c(C)c1	i	i	i	i	i	i	i	i
O=C(O)CCCN1C(=O)/C(=C\c2ccco2)SC1=S	i	i	x	x	x	x	x	x
CCc1ccc2nc(NC(=O)c3cc(C)on3)sc2c1	6.39*	i	i	i	i	25.0%*	36.5%*	i
CC1(C)CC(=O)C(C(C2=C(O)CC(C)(C)CC2=O)c2cccs2)C(=O)C1 (stereo unspecified)	5.71*	i	i	i	i	24.5%*	58.5%*	i
Cc1ccc(NC(=O)CCOc2ccccc2C)cc1C	i	i	i	i	i	x	x	x
CCC(C(=O)O)N1C(=O)C2CCCCC2C1=O (stereo unspecified)	i	i	i	i	i	x	x	x
N#Cc1c(Cl)c(Cl)c2nnc(-c3ccc(Br)cc3)n2c1Cl	6.01*	i	i	i	i	8.0%*	i	11.0%*
Cc1[nH]c2c(C)cccc2c(=O)c1CN1CCCCCC1	i	i	i	i	i	x	x	x
COC(=O)c1cc2c(ccn2-c2ccc(F)cc2)n1CC(C)C	10.9*	i	i	i	i	36.5%*	i	i
COc1cccc(/C=N/NC(=O)CSc2ccccc2C)c1O	5.94*	i	i	i	i	64.5%*	i	i
CC(=O)NC(c1cccc([N+](=O)[O-])c1)c1c(OC(C)=O)ccc2ccccc12 (stereo unspecified)	i	i	i	i	i	x	x	x
COc1ccc(C(C[N+](=O)[O-])c2c(C)[nH]n(-c3ccccc3)c2=O)cc1 (stereo unspecified)	28.5*	i	i	i	39.9*	54.0%*	84.5%*	21.0%*
SMILES	RGS4 inh	RGS4 pot	MrgX1 PAM	MrgX1 antag	MrgX1 agonist	RGS4 inh valid	RGS4 uninduced	M3R basal Ca ctr
CCOc1cccc(-c2c(C(=O)N/N=C/c3ccc(Br)cc3)nnn2-c2nonc2N)c1	19.1*	i	i	i	i	37.5%*	57.0%*	i
CCn1c(SCC(=O)OC2CCCCC2)nc2ccccc2c1=O	5.48*	i	i	i	i	14.0%*	i	i
Cn1c(-c2ccccc2F)cc2onc(-c3ccccc3)c2c1=O	x	x	i	i	i	x	x	x
O=C(O)CN1CCN(Cc2cccc(Cl)c2)C1=O	i	i	i	i	i	x	x	x
CC1CCCN(Cc2c(O)ccc3c(=O)c(-c4nc5ccccc5s4)c(N)oc23)C1 (stereo unspecified)	5.05*	i	i	i	i	16.0%*	i	i
CCOc1ccc(S(=O)(=O)N2CCCC(C(=O)NCc3ccncc3)C2)cc1Cl (stereo unspecified)	i	i	i	i	i	x	x	x
CCOc1ccc(N2C(=O)C3CCCN3C2=O)cc1 (stereo unspecified)	i	i	i	i	i	x	x	x
O=C(/C=C/c1cccc([N+](=O)[O-])c1)c1ccc([N+](=O)[O-])o1	12.8*	i	i	i	i	30.0%*	i	i
N#Cc1c(-c2ccccc2)c(-c2ccccc2)nn(CC(=O)NNC(=O)Nc2ccc(Cl)c(Cl)c2)c1=O	6.52*	i	i	i	i	27.5%*	i	i
CCOC(=O)[C@@H]1[C@H]2COc3ccccc3[C@@H]2N2C(=O)N(c3ccccc3)C(=O)[C@]12C	i	i	i	i	i	i	i	i
CC1=CC(C)(C)N2C(=O)C3(C(C#N)=C(N)Oc4cc(O)ccc43)c3c(C)c(C)cc1c32 (stereo unspecified)	5.94*	i	i	i	i	29.0%*	i	i
Nc1nn2cc(-c3ccccc3)nc2c2ccccc12	i	i	i	i	i	x	i	i
CCc1ccc(NC(=O)CCCNC(=O)Cn2cnc3sc(C)c(C)c3c2=O)cc1	i	i	i	i	i	x	x	x
